Calls of active or inactive are those of the source.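 Rule for the calls, unless noted: active = viability at or below 30% in both replicate assays; inconclusive = viability at or below 30% in just one of the two assays; inactive = the rest.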
Legend:
[1] = SK-BR-3 cell growth inhibitors, pilot screen, 24 h, human (AID 572;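 active = viability at or below 10% of carrier control in both of two separate runs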;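 note: compound exposure lasted between 18 and 24 h rather than exactly 24 h; 100% = carrier-treated control wells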); settings: SK-BR-3 viability, CellTiter-Glo luminescence, at 10 µM, stronger effect = lower value
[2] = HUVEC growth inhibition – cell-based, human, primary screen (AID 575); settings: HUVEC proliferation, CellTiter-Glo luminescence, 72 h; at 10 µM; stronger effect = lower value;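 note: 100% = median of untreated cell wells with 0.1% DMSO on each plate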
Outline: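 System: primary human umbilical vein endothelial cells; Quantity: 1250 endothelial cells in each well; Buffer or medium: supplemented EBM, 2% fetal bovine serum; Doses: one dose, 10 µM final, 0.1% DMSO; Incubation: 72 h compound incubation; Technique: ATP-based CellTiter-Glo luminescent read; Evaluation: percent of median DMSO-control luminescence; Controls: vehicle and MePR control wells.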

[3] = growth inhibitors of H69AR lung tumor, primary screen, human, duplicate replicates (AID 580;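 active = viability at or under a set limit in both replicates, limit being median viability minus 3 SD, cut at about 48% in these data, passing the limit was not always enough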;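 note: 100% = mean luminescence of untreated wells and 0% = no signal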); settings: H69AR lung tumor cells viability, ATP luminescence, 72 h; at 10 µM; stronger effect = lower value
[4] = reversal of MRP1-mediated doxorubicin resistance, pilot screen, H69AR cells, doxorubicin co-treatment (AID 601;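 active = viability loss from added drug above about 55%, and viability with drug at most 40%, in both replicates, limit read from the data, passing the limit was not always enough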); settings: CellTiter-Glo, 72 h, at 10 µM; for differential viability (reversal): stronger effect = higher value
[5] = 384-well plate pilot, post-Golgi transport modulator project, inhibition of yeast transport mutant growth (AID 636; in the data active = inhibition above about 31%); settings: absorbance 615 nm, about 18 h, stronger effect = higher value
[6] = growth suppression of yeast trafficking mutant, preliminary HTS, modulators of trafficking downstream of Golgi apparatus project, 1536-format plate, OD 615 nm (AID 637; in the data active = inhibition above about 30%); settings: yeast transport mutant growth, absorbance 615 nm, 18 h; stronger effect = higher value
[7] = H69AR cells + 2 uM doxorubicin, measured here: viability with 2 uM doxorubicin, stronger effect = lower value
[8] = H69AR cells, compound alone cytotoxicity

COCCNC(=O)c1snc2ccc(Cl)cc12
viability [1]: 89% (inactive) | viability [2]: 83.4% (inactive) | viability [3]: 102% (inactive) | differential viability (reversal) ([4]; H69AR cells + 2 uM doxorubicin): 10.2% (inactive) | viability [4, 7]: 91.5% | viability [4, 8]: 102% | inhibition [5]: 4.42% (inactive) | inhibition [6]: 4.43% (inactive)

O=C(Cn1c(=O)n(CC2CCCO2)c(=O)c2ccccc21)c1ccccc1 (configuration not stated)
viability [1]: 121% (inactive) | viability [2]: 79.1% (inactive) | viability [3]: 81.5% (inactive) | differential viability (reversal) ([4]; H69AR cells + 2 uM doxorubicin): -7.53% (inactive) | viability [4, 7]: 89% | viability [4, 8]: 81.5% | inhibition [5]: -1.17% (inactive) | inhibition [6]: 6.39% (inactive)

COc1ccc(OC)c(S(=O)(=O)N2CCC(C(=O)NCc3ccccc3OC)CC2)c1
viability [1]: 101% (inactive) | viability [2]: 97.5% (inactive) | viability [3]: 103% (inactive) | differential viability (reversal) ([4]; H69AR cells + 2 uM doxorubicin): -0.525% (inactive) | viability [4, 7]: 103% | viability [4, 8]: 103% | inhibition [5]: 0.55% (inactive) | inhibition [6]: -4.03% (inactive)

Cc1ccc(O)c(-c2cc(C(=O)Nc3ccc(S(=O)(=O)N4CC(C)OC(C)C4)cc3)[nH]n2)c1 (configuration not stated)
viability [1]: 92% (inactive) | viability [2]: 56.7% (inactive) | viability [3]: 34.8% (active) | differential viability (reversal) ([4]; H69AR cells + 2 uM doxorubicin): -8.67% (inactive) | viability [4, 7]: 43.5% | viability [4, 8]: 34.8% | inhibition [5]: -11.1% (inactive) | inhibition [6]: -1.59% (inactive)

O=C(CSc1ccccc1C(=O)NCCCN1CCCC1=O)NCc1ccco1
viability [1]: 108% (inactive) | viability [2]: 102% (inactive) | viability [3]: 82.3% (inactive) | differential viability (reversal) ([4]; H69AR cells + 2 uM doxorubicin): 2.32% (inactive) | viability [4, 7]: 80% | viability [4, 8]: 82.3% | inhibition [5]: -3.6% (inactive) | inhibition [6]: 6% (inactive)

CS(=O)(=O)N1CCc2cc(S(=O)(=O)Nc3ccc4oc5c(c4c3)CCCC5)ccc21
viability [1]: 76% (inactive) | viability [2]: 43.3% (inactive) | viability [3]: 88.9% (inactive) | differential viability (reversal) ([4]; H69AR cells + 2 uM doxorubicin): -13.8% (inactive) | viability [4, 7]: 103% | viability [4, 8]: 88.9% | inhibition [5]: -2.47% (inactive) | inhibition [6]: 0% (inactive)

CN(C)CCCC1(c2ccc(F)cc2)OCc2cc(C#N)ccc21 (configuration not stated)
viability [1]: 79% (inactive) | viability [2]: 73.3% (inactive) | viability [3]: 103% (inactive) | differential viability (reversal) ([4]; H69AR cells + 2 uM doxorubicin): 17.6% (inactive) | viability [4, 7]: 85.7% | viability [4, 8]: 103% | inhibition [5]: -1.56% (inactive) | inhibition [6]: -2.5% (inactive)

O=C(CSc1ncn[nH]1)NC1CC2CCC1C2 (configuration not stated)
viability [1]: 94% (inactive) | viability [2]: 103% (inactive) | viability [3]: 98% (inactive) | differential viability (reversal) ([4]; H69AR cells + 2 uM doxorubicin): -22.4% (inactive) | viability [4, 7]: 120% | viability [4, 8]: 98% | inhibition [5]: -5.34% (inactive) | inhibition [6]: -1.82% (inactive)

Cc1nc(NC(=O)c2ccccc2)sc1-c1csc(NCc2ccco2)n1
viability [1]: 82% (inactive) | viability [2]: 89% (inactive) | viability [3]: 20.2% (active) | differential viability (reversal) ([4]; H69AR cells + 2 uM doxorubicin): -42.5% (inactive) | viability [4, 7]: 62.7% | viability [4, 8]: 20.2% | inhibition [5]: 34.6% (active) | inhibition [6]: 9.27% (inactive)

CC(=O)C1=C(O)C(=O)N(C2CCCCC2)C1c1ccccc1 (configuration not stated)
viability [1]: 107% (inactive) | viability [2]: 98.6% (inactive) | viability [3]: 97.3% (inactive) | differential viability (reversal) ([4]; H69AR cells + 2 uM doxorubicin): 10.9% (inactive) | viability [4, 7]: 86.4% | viability [4, 8]: 97.3% | inhibition [5]: -8.08% (inactive) | inhibition [6]: 5.32% (inactive)

c1ccc(-c2nc3cnccn3c2Nc2ccc3c(c2)OCCO3)cc1
viability [1]: 96% (inactive) | viability [2]: 107% (inactive) | viability [3]: 91.5% (inactive) | differential viability (reversal) ([4]; H69AR cells + 2 uM doxorubicin): 38.5% (inactive) | viability [4, 7]: 52.9% | viability [4, 8]: 91.5% | inhibition [5]: -5.47% (inactive) | inhibition [6]: -1.27% (inactive)

O=C(NCc1ccco1)c1cc2cc3ccc(Cl)cc3nc2o1
viability [1]: 90% (inactive) | viability [2]: 21.4% (active) | viability [3]: 2.59% (active) | differential viability (reversal) ([4]; H69AR cells + 2 uM doxorubicin): -0.39% (inactive) | viability [4, 7]: 2.98% | viability [4, 8]: 2.59% | inhibition [5]: -0.65% (inactive) | inhibition [6]: 0% (inactive)

O=C(CCC1COc2ccccc2O1)NCC1COc2ccccc2O1 (configuration not stated)
viability [1]: 125% (inactive) | viability [2]: 103% (inactive) | viability [3]: 87.8% (inactive) | differential viability (reversal) ([4]; H69AR cells + 2 uM doxorubicin): 4.35% (inactive) | viability [4, 7]: 83.4% | viability [4, 8]: 87.8% | inhibition [5]: -6.3% (inactive) | inhibition [6]: 4.68% (inactive)

COc1ccccc1OCc1nc2ccccc2[nH]1
viability [1]: 69% (inactive) | viability [2]: 88.5% (inactive) | viability [3]: 99.3% (inactive) | differential viability (reversal) ([4]; H69AR cells + 2 uM doxorubicin): -5.04% (inactive) | viability [4, 7]: 104% | viability [4, 8]: 99.3% | inhibition [5]: -6.16% (inactive) | inhibition [6]: -0.55% (inactive)

From PubChem BioAssay
